The results in this text go back to ChEMBL document CHEMBL3407418, “Fragment-based drug discovery of 2-thiazolidinones as BRD4 inhibitors: 2. Structure-based optimization” (J Med Chem, 2015).

What is called IC50 is the concentration needed to halve the response being measured. Low values mean greater potency in that assay, high ones weaker potency in that assay. In general, ΔTm refers to the change in melting temperature against a reference sample. In general, inhibition refers to the drop in the measured response relative to a control, in per cent.

Data set [1] addresses Bromodomain-containing protein 4 (Homo sapiens, UniProt O60885). Description: Inhibition of BRD4(1) (unknown origin) incubated for 4 hrs by (+)-JQ1 fluorescent ligand based fluorescence anisotrophy.
The test system of data set [2] is HT-29. Put plainly: Growth inhibition of human HT-29 cells after 72 hrs by SRB assay. Format: functional, cell-based. The following applies: HT-29, 72 h. An outline of the steps: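 HT-29 cells are grown in McCoy's 5A with 10% FBS at 37 °C, 5% CO2. DMSO stocks (0.01 mol/L) are diluted in normal saline just before use. Cells are treated in triplicate with gradient concentrations for 72 h at 37 °C.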
(In general: Sulforhodamine B stains cellular protein and so reports cell mass.)

A short description of data set [3]: Growth inhibition of human MM1S cells after 72 hrs by CellTiter-Glo luminescent cell viability assay. To be noted: MM1.S. In general terms: ATP-based viability assays read luminescence as a measure of living cells.
Data set [4] concerns MV4-11. Description: Growth inhibition of human MV4-11 cells after 72 hrs by CellTiter-Glo luminescent cell viability assay. To be noted: MV4-11, 72 h.
The target of data set [5] is T1, ATPase family AAA domain-containing protein 2 (Homo sapiens) (UniProt Q6PL18).
T1 sequence (whole entry): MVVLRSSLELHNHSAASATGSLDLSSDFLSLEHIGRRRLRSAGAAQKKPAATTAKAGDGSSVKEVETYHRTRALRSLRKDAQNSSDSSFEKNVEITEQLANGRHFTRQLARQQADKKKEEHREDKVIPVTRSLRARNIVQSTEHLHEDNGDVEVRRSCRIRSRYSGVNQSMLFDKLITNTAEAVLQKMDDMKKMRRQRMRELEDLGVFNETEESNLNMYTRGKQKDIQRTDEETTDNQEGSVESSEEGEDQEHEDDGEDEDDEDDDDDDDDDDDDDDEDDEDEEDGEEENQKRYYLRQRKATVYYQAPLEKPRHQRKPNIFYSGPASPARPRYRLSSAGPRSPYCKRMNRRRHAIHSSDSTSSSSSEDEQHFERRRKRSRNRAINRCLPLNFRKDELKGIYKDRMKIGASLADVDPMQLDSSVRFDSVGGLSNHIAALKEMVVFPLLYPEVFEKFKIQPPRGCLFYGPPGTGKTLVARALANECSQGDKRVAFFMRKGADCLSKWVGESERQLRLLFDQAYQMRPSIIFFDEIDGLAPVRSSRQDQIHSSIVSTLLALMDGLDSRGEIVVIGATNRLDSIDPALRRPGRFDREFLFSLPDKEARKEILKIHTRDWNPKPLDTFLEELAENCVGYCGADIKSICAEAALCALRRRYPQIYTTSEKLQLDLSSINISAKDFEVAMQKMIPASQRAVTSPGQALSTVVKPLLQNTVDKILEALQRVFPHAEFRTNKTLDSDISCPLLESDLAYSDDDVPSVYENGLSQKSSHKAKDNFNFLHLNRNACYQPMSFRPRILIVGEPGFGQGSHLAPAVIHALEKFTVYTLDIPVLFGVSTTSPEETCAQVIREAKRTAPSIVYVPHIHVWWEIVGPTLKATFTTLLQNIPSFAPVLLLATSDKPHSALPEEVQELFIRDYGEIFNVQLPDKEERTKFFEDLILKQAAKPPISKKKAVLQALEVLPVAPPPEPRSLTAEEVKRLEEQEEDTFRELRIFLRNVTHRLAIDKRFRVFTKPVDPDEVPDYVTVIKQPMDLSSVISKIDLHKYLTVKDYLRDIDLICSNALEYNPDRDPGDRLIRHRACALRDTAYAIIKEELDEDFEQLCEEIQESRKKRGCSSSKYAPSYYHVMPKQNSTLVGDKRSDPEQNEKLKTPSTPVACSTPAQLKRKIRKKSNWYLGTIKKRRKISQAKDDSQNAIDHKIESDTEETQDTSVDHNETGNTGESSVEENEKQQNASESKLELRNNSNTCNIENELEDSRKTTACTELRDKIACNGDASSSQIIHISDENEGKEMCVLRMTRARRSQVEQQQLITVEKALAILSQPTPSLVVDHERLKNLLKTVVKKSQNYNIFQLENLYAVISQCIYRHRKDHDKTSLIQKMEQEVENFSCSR
Put plainly: Binding affinity to ATAD2 (unknown origin) assessed as increase in protein melting temperature at 50 umol by real-time PCR system based thermal shift assay. An outline of the steps: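 Bromodomain proteins in 10 mmol HEPES pH 7.5, 500 mmol NaCl at 75 μg/mL final; compound at 50 µmol final; SYPRO Orange probe at 1:1000. Four replicates per protein mixture. Melt curve read on a real-time PCR instrument, heating 25 °C to 99 °C at 1 °C/min under continuous fluorescence reading; binding taken as the rise in protein melting temperature.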

Data set [6] is described as follows: Stability in human liver microsomes assessed as clearance at 1 uM pre-incubated for 5 mins followed by NADPH addition and measured after 5 to 30 mins post NADPH addition by LC/MS/MS method. The data set is classed as ADME. To be noted: read-out: CLH. The method in brief:
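Human liver microsomes (0.5 mg/mL) preincubated with 1 µM compound for 5 min at 37 °C in 0.1 M phosphate pH 7.4 with 1 mmol EDTA and 5 mmol MgCl2. Started with 1 mmol NADPH; sampled at 0, 5, 10 and 30 min. Quenched with equal volume of cold acetonitrile, vortexed, and centrifuged at 10,000 × g.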
On the technique in general: Liver microsomes are vesicles of endoplasmic reticulum, rich in cytochrome P450 enzymes.

In data set [7] the target is T2, CYP3A4 (Homo sapiens, UniProt P08684). Put plainly: Inhibition of CYP3A4 in human liver microsomes at 10 uM using midazolam substrate preincubated for 5 mins before NADPH addition and measured after 20 mins post NADPH addition. The following applies: probe midazolam. The data set is classed as ADME. An outline of the steps: (§1)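 Human liver microsomes 0.2 mg/mL, 1 mmol NADPH, 100 mmol phosphate pH 7.4, probe cocktail (10 μM midazolam, 100 μM testosterone, 10 μM dextromethorphan, 20 μM diclofenac, 100 μM phenacetin, 100 μM mephenytoin), test compound 10 μM or PBS; organic solvent <1%. 5 min preincubation at 37 °C, NADPH-generating system start, 20 min reaction; inhibition from metabolite formation relative to PBS.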

Data set [8] addresses T2, CYP3A4. Put plainly: Inhibition of CYP3A4 in human liver microsomes at 10 uM preincubated for 5 mins before NADPH addition and measured after 20 mins post NADPH addition. Format: ADME.
Data set [9] concerns the target CYP2D6 (Homo sapiens, UniProt P10635). Put plainly: Inhibition of CYP2D6 in human liver microsomes at 10 uM using dextromethorphan substrate preincubated for 5 mins before NADPH addition and measured after 20 mins post NADPH addition. The data set is classed as ADME. The following applies: liver microsomes, probe dextromethorphan. The method in brief: as §1
In data set [10] the target is CYP2C9 (Homo sapiens, UniProt P11712). Description: Inhibition of CYP2C9 in human liver microsomes at 10 uM using diclofenac substrate preincubated for 5 mins before NADPH addition and measured after 20 mins post NADPH addition. The following applies: liver microsomes, probe diclofenac. Format: ADME. An outline of the steps:
as §1

The target of data set [11] is T3, CYP1A2 (Homo sapiens, UniProt P05177).
T3 sequence (P05177 whole entry): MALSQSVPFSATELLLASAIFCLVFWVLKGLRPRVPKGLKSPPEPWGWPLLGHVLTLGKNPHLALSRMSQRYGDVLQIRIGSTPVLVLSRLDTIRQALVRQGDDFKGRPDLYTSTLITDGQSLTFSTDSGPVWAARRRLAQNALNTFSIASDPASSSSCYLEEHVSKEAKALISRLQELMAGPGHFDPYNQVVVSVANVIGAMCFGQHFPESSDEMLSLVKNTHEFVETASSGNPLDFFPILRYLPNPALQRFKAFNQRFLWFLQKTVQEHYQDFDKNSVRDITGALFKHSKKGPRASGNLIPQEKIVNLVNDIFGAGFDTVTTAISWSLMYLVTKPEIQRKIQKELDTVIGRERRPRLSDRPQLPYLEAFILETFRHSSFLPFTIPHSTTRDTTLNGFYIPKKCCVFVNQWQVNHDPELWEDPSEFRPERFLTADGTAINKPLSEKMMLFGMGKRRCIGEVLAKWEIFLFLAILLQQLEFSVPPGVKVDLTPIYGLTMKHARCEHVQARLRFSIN
Put plainly: Inhibition of CYP1A2 in human liver microsomes at 10 uM using phenacetin substrate preincubated for 5 mins before NADPH addition and measured after 20 mins post NADPH addition. The following applies: probe phenacetin. The data set is classed as ADME. The method in brief: as §1

Data set [12] addresses CYP2C19 (Homo sapiens, UniProt P33261). Description: Inhibition of CYP2C19 in human liver microsomes at 10 uM using mephenytoin substrate preincubated for 5 mins before NADPH addition and measured after 20 mins post NADPH addition. The data set is classed as ADME. The following applies: probe mephenytoin. An outline of the steps:
as §1

Data set [13] deals with Cytochrome P450 2C9 (Homo sapiens, UniProt P11712). Put plainly: Time dependent inhibition of CYP2C9 in human liver microsomes at 10 uM using diclofenac substrate preincubated for 5 mins before NADPH addition and measured after 20 mins post NADPH addition. The data set is classed as ADME.
Data set [14] has as its target Cytochrome P450 2C19 (Homo sapiens, UniProt P33261). Put plainly: Time dependent inhibition of CYP2C19 in human liver microsomes at 10 uM using mephenytoin substrate preincubated for 5 mins before NADPH addition and measured after 20 mins post NADPH addition. Format: ADME.

T2 sequence (P08684 whole entry): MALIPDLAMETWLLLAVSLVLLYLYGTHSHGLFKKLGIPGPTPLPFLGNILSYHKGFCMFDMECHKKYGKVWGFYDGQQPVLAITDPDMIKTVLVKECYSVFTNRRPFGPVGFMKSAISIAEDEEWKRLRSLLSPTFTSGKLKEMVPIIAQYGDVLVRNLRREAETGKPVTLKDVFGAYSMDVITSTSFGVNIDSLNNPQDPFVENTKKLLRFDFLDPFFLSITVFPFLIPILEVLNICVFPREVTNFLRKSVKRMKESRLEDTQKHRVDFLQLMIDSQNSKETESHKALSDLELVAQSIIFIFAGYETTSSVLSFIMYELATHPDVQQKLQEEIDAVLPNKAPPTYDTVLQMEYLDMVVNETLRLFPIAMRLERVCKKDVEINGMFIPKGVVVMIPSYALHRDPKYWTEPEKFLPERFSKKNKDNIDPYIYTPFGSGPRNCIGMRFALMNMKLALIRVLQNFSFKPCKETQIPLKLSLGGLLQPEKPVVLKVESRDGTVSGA
Chain of CYP2D6 (P10635 whole entry): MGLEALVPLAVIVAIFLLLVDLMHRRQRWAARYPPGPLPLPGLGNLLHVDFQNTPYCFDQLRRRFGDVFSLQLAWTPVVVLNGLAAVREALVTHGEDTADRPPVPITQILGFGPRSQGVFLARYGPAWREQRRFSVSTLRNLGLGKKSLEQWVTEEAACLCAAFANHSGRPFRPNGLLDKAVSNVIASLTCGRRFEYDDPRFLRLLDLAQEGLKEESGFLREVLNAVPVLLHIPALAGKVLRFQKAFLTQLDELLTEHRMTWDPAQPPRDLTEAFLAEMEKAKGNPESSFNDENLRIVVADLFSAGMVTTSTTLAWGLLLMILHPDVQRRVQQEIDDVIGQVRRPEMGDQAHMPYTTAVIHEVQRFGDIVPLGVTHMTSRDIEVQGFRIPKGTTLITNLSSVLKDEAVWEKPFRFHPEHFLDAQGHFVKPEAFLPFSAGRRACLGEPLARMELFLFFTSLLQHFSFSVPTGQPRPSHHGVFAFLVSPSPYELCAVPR
Chain of CYP2C19 (P33261 whole entry): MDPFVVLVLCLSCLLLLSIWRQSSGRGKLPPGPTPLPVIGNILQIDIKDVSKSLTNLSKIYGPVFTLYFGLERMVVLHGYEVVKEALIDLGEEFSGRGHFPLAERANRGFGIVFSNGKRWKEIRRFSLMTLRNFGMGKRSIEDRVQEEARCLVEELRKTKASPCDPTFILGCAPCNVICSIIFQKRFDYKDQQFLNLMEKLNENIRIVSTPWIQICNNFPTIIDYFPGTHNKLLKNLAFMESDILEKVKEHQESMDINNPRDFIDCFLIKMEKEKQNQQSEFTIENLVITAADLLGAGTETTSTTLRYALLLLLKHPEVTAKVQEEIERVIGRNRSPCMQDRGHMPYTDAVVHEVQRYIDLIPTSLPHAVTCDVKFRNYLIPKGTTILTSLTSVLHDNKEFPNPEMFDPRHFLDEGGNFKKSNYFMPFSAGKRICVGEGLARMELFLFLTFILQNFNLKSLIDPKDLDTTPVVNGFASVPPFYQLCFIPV
Chain of Cytochrome P450 2C19 (P33261 whole entry): as above
Chain of Cytochrome P450 2C9 (P11712 whole entry): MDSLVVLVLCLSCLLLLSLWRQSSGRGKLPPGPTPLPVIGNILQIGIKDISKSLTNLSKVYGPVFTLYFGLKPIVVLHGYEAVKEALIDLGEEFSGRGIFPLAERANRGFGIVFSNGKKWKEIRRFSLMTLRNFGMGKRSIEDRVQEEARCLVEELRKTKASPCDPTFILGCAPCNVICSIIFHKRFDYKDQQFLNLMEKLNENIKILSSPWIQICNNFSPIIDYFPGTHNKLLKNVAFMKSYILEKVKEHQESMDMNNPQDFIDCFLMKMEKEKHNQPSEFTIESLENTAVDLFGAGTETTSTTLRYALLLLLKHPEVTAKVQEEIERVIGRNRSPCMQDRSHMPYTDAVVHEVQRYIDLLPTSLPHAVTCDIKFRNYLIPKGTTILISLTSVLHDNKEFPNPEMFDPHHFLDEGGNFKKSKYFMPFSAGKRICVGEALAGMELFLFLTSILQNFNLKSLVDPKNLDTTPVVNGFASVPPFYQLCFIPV
Chain of CYP2C9 (P11712 whole entry): as above

Turning to `O=c1[nH]c(-c2cc(Br)cc(S(=O)(=O)NC3CCCC3)c2)cs1`, the IC50 in data set [1] is 300 nM; in data set [2] it was 57100 nM.
For `CCCC(=O)Nc1cc(-c2csc(=O)[nH]2)cc(S(=O)(=O)NC2CCCC2)c1`, the IC50 in [1] stood at 170 nM; in [2], 13900 nM; in data set [3], 2530 nM; in [4] it was 791 nM.
Take `O=c1[nH]c(-c2cccc(S(=O)(=O)NC3CCOC3)c2)cs1` (stereo unspecified): the IC50 in data set [1] was found to be 5820 nM.
As to `CCCC(=O)Nc1cc(-c2csc(=O)[nH]2)cc(S(=O)(=O)NC2CCCC2)c1C`, the IC50 in data set [1] came out at 930 nM; in [2], 23500 nM.
As for `Cc1c(NC(=O)c2cccs2)cc(-c2csc(=O)[nH]2)cc1S(=O)(=O)NC1CCCC1`, the half-maximal inhibitory concentration (IC50) in data set [1] came out at 790 nM; in data set [2], 20100 nM; in [3], 4090 nM; in data set [4], 602 nM.
Regarding `O=C(Nc1ccc(-c2csc(=O)[nH]2)cc1S(=O)(=O)NC1CCCC1)C1CC1`, the half-inhibitory concentration (IC50) in data set [1] was found to be 800 nM; in data set [2], 13000 nM.
Take `Cc1c(NC(=O)C2CC2)cc(-c2csc(=O)[nH]2)cc1S(=O)(=O)NC1CCCC1`: the concentration for half-maximal inhibition (IC50) in [1] is 220 nM; in data set [2], 28500 nM; in [3], 1760 nM; in [4] it was 450 nM.
For the compound `O=c1[nH]c(-c2cccc(S(=O)(=O)NCC3CCCO3)c2)cs1` (stereo unspecified), the IC50 in data set [1] amounted to 9310 nM.
On to `Nc1ccc(NS(=O)(=O)c2cccc(-c3csc(=O)[nH]3)c2)cc1`, for which, in data set [1], the midpoint of inhibition, the IC50, lay at 8330 nM.
On to `O=c1[nH]c(-c2cccc(S(=O)(=O)NC3CCCCC3)c2)cs1`, for which half-maximal inhibition in data set [1] (IC50) required 2060 nM.
Same read-out and setting: under `O=c1[nH]c(-c2cccc(S(=O)(=O)NCc3ccccc3)c2)cs1` stands above 10000 nM; under `O=c1[nH]c(-c2cccc(S(=O)(=O)NC3CCCC3)c2)cs1`, 1400 nM.
On the same count and under the same terms, under `O=c1[nH]c(-c2cccc(S(=O)(=O)Nc3ccon3)c2)cs1` stands 7340 nM.
With `COCC(=O)Nc1ccc(-c2csc(=O)[nH]2)cc1S(=O)(=O)NC1CCCC1`, the 50% inhibitory concentration (IC50) turned out to be 400 nM in data set [1], 24600 nM in data set [2], 2310 nM in data set [3] and 681 nM in data set [4].
In the case of `Cc1sc2c(c1C)C(c1ccc(Cl)cc1)=N[C@@H](CC(=O)OC(C)(C)C)c1nnc(C)n1-2`, the half-maximal inhibitory concentration (IC50) in [2] stood at 104 nM; in data set [3], 109 nM; in data set [4] it was 23 nM. In addition, the ΔTm in data set [5] is 1.04 °C. For the same compound, in data set [6], the microsomal CLint at 1 µM is 78 µL/min/mg. The inhibition at 20 min, 10 µM in data set [7] is 30%; in data set [8], 28%; in data set [9], 2%; in [10], 18%; in data set [11] it was 2%; in [12] it was 18%. Also, the TDI entry in data set [13] and in [14] was “Active” throughout.
Compound `O=c1[nH]c(-c2cccc(S(=O)(=O)NCCc3cccs3)c2)cs1` returned a 50% inhibitory concentration (IC50) in data set [1] above 10000 nM.
Consider `O=c1[nH]c(-c2ccc(Cl)c(S(=O)(=O)NC3CCCC3)c2)cs1`, for which the IC50 in [1] amounted to 250 nM; in data set [2] it was 23700 nM; in data set [3], 3370 nM; in data set [4], 341 nM.
Consider `O=c1[nH]c(-c2ccc(F)c(S(=O)(=O)NC3CCCC3)c2)cs1`, for which the IC50 worked out at 500 nM in data set [1] and 35200 nM in data set [2].
For `Nc1cc(-c2csc(=O)[nH]2)cc(S(=O)(=O)NC2CCCC2)c1`, the IC50 was determined as 460 nM in data set [1], 6150 nM in [2], 3580 nM in [3] and 689 nM in data set [4].
In turn, `O=c1[nH]c(-c2ccccc2F)cs1` came in with a concentration for half-maximal inhibition (IC50) in data set [1] above 100000 nM.
In data set [1], `O=c1[nH]c(-c2cccc(S(=O)(=O)NC3CC3)c2)cs1` showed a half-inhibitory concentration (IC50) of 2260 nM.
Same read-out and setting: the same measure for `COc1ccc(NS(=O)(=O)c2cccc(-c3csc(=O)[nH]3)c2)cc1`: above 10000 nM.
